This is an account of results in ChEMBL document CHEMBL5046273, “Development of a Novel, Small-Molecule Brain-Penetrant Histone Deacetylase Inhibitor That Enhances Spatial Memory Formation in Mice” (J Med Chem, 2022).

For series [1], the system named is DU-145. In words: Cytotoxicity against human DU-145 cells assessed as reduction in cell viability incubated for 48 hrs by MTT assay. It counts as functional. The method in brief:
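DU145 cells grown in DMEM with 10% FBS, penicillin/streptomycin and L-glutamine at 37 °C and 5% CO2. Cells seeded at 14 000/well and allowed to adhere 24 h. Compounds diluted from 10 mM DMSO stocks into medium (final 25–100 μM), DMSO vehicle, triplicate wells, 48 h. MTT 250 μg/mL for 4 h, dissolved in DMSO, A570 (ref 690). Normalized to DMSO; three independent experiments.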

Series [2] can be described thus: AUC in Swiss Webster mouse blood at 40 mg/kg, ip by LC-MS/MS analysis. Type of series: ADME, organism-based. Further details: dose 40 mg/kg. Put shortly: (§1)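 Single i.p. dose of 40 mg/kg in Swiss Webster mice; blood, brain and liver taken at several time points. Tissues homogenized in acetonitrile, centrifuged, spin-filtered, dried and reconstituted, with 4,5-diphenylimidazole as instrument standard. Quantified by LC–MS/MS on a C18 column with a formic acid/MeCN gradient. Mean ± SD (n = 4), fitted to a two-compartment PK model.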

Series [3] can be described thus: Toxicity in ip dosed BALB/c mouse assessed as maximum tolerated dose measured after 2 weeks. Conditions: in vivo, 336 h. It counts as organism-based. Put shortly: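 Healthy BALB/c mice, compound in 20% DMSO/saline, single i.p. dose. One mouse each at 200, 100 and 50 mg/kg, then 25, 12.5 and 6.25 mg/kg if needed, repeated until a tolerated dose was found. Last test repeated once. Mice weighed daily for 8 days; euthanized at >20% weight loss or overt toxicity. Morbidity/mortality followed over 2 weeks; triplicate experiments.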

For series [4], the target named is Histone deacetylase 2 (Homo sapiens, UniProt Q92769). In words: Inhibition of recombinant human full-length HDAC2 preincubated for 20 mins with DTT followed by enzyme addition and measured after 10 mins by Glo-luminescence assay. The method in brief: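 Compounds were serially diluted and incubated with enzyme for 10 min. HDAC-Glo I/II substrate/developer was then added, and luminescence read after 40 min at 23 °C. IC50 from four-parameter fits from two independent titrations, mean ± SD.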

The subject of series [5] is DU-145. In words: Cytotoxicity against human DU-145 cells assessed as reduction in cell viability at 50 uM incubated for 48 hrs by MTT assay. It counts as functional. Put shortly: (§2)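 DU145 cells in DMEM with 10% FBS were seeded at 14 000 cells/well and allowed to adhere for 24 h. Test agents were diluted from 10 mM DMSO stocks (100, 50, 25 µM; 10, 5, 1.25 nM) and applied in triplicate for 48 h at 37 °C, 5% CO2, with DMSO as vehicle. Read-out was 250 µg/mL MTT for 4 h, DMSO solubilization, and A570 with 690 nm reference. Values normalized to DMSO.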

Series [6] relates to DU-145. In words: Cytotoxicity against human DU-145 cells assessed as reduction in cell viability at 100 uM incubated for 48 hrs by MTT assay. It counts as functional. Put shortly:
as §2

The target in series [7] is Histone deacetylase 3 (Homo sapiens, UniProt O15379). In words: Inhibition of HDAC3 in human DU-145 cells assessed as increase in histone H3 acetylation after 24 hrs by immunofluorescence microscopy. It counts as cell-based.
For series [8], the target named is T1, Histone deacetylase 8 (Homo sapiens, UniProt Q9BY41).
T1 sequence (Q9BY41 whole entry): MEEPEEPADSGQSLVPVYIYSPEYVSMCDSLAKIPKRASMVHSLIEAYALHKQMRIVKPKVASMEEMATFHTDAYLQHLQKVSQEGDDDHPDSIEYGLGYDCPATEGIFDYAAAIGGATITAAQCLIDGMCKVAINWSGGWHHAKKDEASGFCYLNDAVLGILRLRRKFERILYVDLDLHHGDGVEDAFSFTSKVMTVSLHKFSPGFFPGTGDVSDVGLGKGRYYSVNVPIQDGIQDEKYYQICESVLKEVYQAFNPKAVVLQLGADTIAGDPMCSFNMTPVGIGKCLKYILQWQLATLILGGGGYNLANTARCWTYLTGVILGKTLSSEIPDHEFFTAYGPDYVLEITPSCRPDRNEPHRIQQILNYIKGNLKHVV
In words: Inhibition of HDAC8 in human DU-145 cells assessed as increase in histone H3 acetylation after 24 hrs by immunofluorescence microscopy. It counts as cell-based.

The nature of series [9]: Elimination rate in Swiss Webster mouse blood at 40 mg/kg, ip by LC-MS/MS analysis. It counts as ADME, organism-based. The method in brief: as §1
Series [10] in a line: Drug uptake in BALB/c mouse brain at 40 mg/kg, ip measured upto 60 mins by mass spectroscopy analysis. It counts as ADME, organism-based. As to conditions: in vivo, 1 h. The method in brief: (§3)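 BALB/c mice received 40 mg/kg i.p. Retro-orbital blood was collected under isoflurane, then liver and whole brain after CO2 euthanasia, at 10, 30 and 60 min. Acetonitrile extracts were spin-filtered with 4,5-diphenylimidazole as instrument standard and analysed by LC–MS/MS.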

The nature of series [11]: Drug uptake in BALB/c mouse liver at 40 mg/kg, ip measured upto 60 mins by mass spectroscopy analysis. Type of series: ADME, organism-based. As to conditions: in vivo, 1 h. Put shortly: as §3
Series [12] in a line: Drug uptake in BALB/c mouse hippocampus at 20 to 40 mg/kg, ip measured after 10 mins by mass spectroscopy method. It counts as ADME, organism-based. Conditions: in vivo, dose 20-40 mg/kg. Put shortly: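 BALB/c mice were dosed i.p.: 20 mg/kg with brains taken at 10 min (two mice), or 40 mg/kg with brains taken at 10 and 30 min. Dorsal hippocampus was dissected on wet ice, extracted in acetonitrile and analysed by LC–MS/MS in MRM mode (m/z 485 [M+Na+] transitions) against a 4,5-diphenylimidazole internal standard.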

Series [13] is described as follows: Half life in Swiss Webster mouse blood at 40 mg/kg, ip by LC-MS/MS analysis. Type of series: ADME, organism-based. Conditions: in vivo. Put shortly: as §1
Series [14] in a line: Tmax in Swiss Webster mouse brain at 40 mg/kg, ip by LC-MS/MS analysis. Type of series: ADME, organism-based. The method in brief: as §1
The nature of series [15]: Half life in Swiss Webster mouse brain at 40 mg/kg, ip by LC-MS/MS analysis. Type of series: ADME, organism-based. Conditions: in vivo. Put shortly: as §1
The nature of series [16]: Tmax in Swiss Webster mouse liver at 40 mg/kg, ip by LC-MS/MS analysis. It counts as ADME, organism-based. The method in brief: as §1
The nature of series [17]: Cmax in Swiss Webster mouse liver at 40 mg/kg, ip by LC-MS/MS analysis. Further details: route intraperitoneal, dose 40 mg/kg. It counts as ADME, organism-based. The method in brief:
as §1

Series [18] can be described thus: Half life in Swiss Webster mouse liver at 40 mg/kg, ip by LC-MS/MS analysis. It counts as ADME, organism-based. As to conditions: in vivo. The method in brief:
as §1

The nature of series [19]: AUC in Swiss Webster mouse liver at 40 mg/kg, ip by LC-MS/MS analysis. Type of series: ADME, organism-based. Further details: dose 40 mg/kg. Conditions: in vivo. The method in brief:
as §1

Series [20] has as its system Mus musculus. In words: Cognitive enhancing effect in C57BL/6 mouse assessed as enhanced spatial memory at 20 to 40 mg/kg, ip measured after 24 hrs. As to conditions: dose 20-40 mg/kg. It counts as functional, organism-based. Put shortly:
(§4)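 Male C57BL/6 mice trained to 30 s of total exploration of two identical objects (20 min maximum). Immediately afterwards they received one i.p. injection at 5 mL/kg in 100% DMSO (20, 30 or 40 mg/kg); vehicle DMSO, NaBu 600 mg/kg in saline. Object placement (moved object) tested at 24 h and object recognition (novel object) at 48 h. Time with that object compared to chance (15 s) by one-sample t-test.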

Series [21] in a line: Elimination rate in Swiss Webster mouse liver at 40 mg/kg, ip by LC-MS/MS analysis. It counts as ADME, organism-based. The method in brief: as §1
Series [22] relates to Mus musculus. In words: Cognitive enhancing effect in C57BL/6 mouse assessed as enhanced object recognition memory consolidation at 20 to 40 mg/kg, ip measured after 48 hrs. Type of series: functional, organism-based. As to conditions: dose 20-40 mg/kg. Put shortly:
as §4

Molecules are shown by their SMILES. Active and inactive are the calls of the source. No cut-off for these calls is given here. Where only a bound is given, the exact number is not on record here.

Histone deacetylase 2, sequence (Q92769 whole entry): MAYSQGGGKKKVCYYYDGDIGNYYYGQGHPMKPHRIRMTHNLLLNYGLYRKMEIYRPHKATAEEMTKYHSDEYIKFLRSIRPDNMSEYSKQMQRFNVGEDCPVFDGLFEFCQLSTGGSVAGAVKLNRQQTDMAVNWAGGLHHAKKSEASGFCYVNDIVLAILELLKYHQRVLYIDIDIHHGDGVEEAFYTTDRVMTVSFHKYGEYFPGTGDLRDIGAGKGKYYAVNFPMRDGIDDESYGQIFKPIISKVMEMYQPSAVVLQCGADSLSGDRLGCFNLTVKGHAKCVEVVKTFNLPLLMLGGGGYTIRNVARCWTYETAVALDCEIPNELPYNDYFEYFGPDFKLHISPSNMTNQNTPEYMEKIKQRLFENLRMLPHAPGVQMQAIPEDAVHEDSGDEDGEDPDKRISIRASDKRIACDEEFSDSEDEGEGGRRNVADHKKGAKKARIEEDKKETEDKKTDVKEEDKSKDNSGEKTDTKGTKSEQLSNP
Histone deacetylase 3, sequence (O15379 whole entry): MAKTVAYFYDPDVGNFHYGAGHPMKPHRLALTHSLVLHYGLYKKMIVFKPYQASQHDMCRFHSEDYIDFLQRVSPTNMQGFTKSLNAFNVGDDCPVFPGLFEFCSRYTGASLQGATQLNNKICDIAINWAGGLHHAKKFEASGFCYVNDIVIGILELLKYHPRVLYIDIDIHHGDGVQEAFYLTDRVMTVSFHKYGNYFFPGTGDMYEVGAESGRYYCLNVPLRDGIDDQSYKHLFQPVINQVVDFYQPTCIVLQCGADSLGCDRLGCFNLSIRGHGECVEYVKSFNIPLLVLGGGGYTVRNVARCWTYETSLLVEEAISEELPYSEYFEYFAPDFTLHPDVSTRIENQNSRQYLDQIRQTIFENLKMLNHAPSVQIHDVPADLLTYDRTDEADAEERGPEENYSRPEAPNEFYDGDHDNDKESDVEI

With `CC(C)(C)OC(=O)CC(O)/C=C/CCSSCC/C=C/C(O)CC(=O)OC(C)(C)C` (stereo not drawn), in series [1], the Activity result was “Dose-Dependent Effect”. Besides, in series [1] (read-out: LD50 (the source's name)), the CC50 amounted to 39 µM. The AUC in series [2] was 88.1 ng·h/mL; in series [19], 31091 ng·min/g. Besides, in [3], the MTD is greater than 200 mg/kg. Further, the figures for the concentration for half-maximal inhibition (IC50) in [4], in [7] and in [8] were 10 µM, 8 µM and 11 µM, respectively. Besides, the inhibition at 50 µM in [5] was found to be 50%. The inhibition at 100 µM in [6] stood at 80%. Also, the k el in series [9] is 0.000367 s⁻¹; in [21], 0.000283 s⁻¹. Moreover, the Drug uptake result in [10], in series [11] and in series [12] was “Active” throughout. For the same compound, the t1/2 was found to be 45.4 min in series [13], 13.4 min in series [15] and 41 min in series [18]. In addition, the Tmax in [14] and in [16] was 10 min each time. Besides, the Cmax in series [17] is 530 ng/g. For the same compound, the outcome in series [20] was Active. The result in series [22] was inactive.
